# Tests used:
# [1] = molecular target: Muscarinic acetylcholine receptor; assay: Displacement of [3H]- quinuclidinyl benzilate from rat brain Muscarinic acetylcholine receptor
# Rattus norvegicus [2] = assay: Antisecretory activity against acute gastric fistula(AGF) in rat when administered perorally; assay type: functional; details: Stomach, po
# Outline: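 Female Sprague-Dawley rats, 120-160 g, fasted ≥18 h; drug or vehicle (0.5% methocel) po 1 h before surgery. Under ether, fundic fistula tube inserted; first 30-min sample discarded, then two 1-h collections. Volume measured, aliquot titrated to pH 7 with 0.01 N NaOH for total acid output. ED50 = dose for 50% inhibition vs controls, least-squares regression; ≥5 rats/group, ≥3 doses.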
# Rattus norvegicus [3] = assay: Anticholinergic activity against carbachol induced gastric emptying(GE) in rat when administered perorally; assay type: functional; details: Stomach, po
# Outline: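 Ten 1-mm polystyrene beads placed in stomach by tube 30 min later; carbachol 80 mcg/kg sc at 1 h post-dose; killed 15 min after. Beads left in stomach counted. ED50 = dose giving 50% inhibition of emptying vs controls, by least-squares regression; ≥5 rats/group, ≥3 dose groups.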
# Rattus norvegicus [4] = organism: Rattus norvegicus; assay: Relative potency against atropine; assay type: functional
# [5] = Ratio between gastric emptying(GE) and acute gastric fistula(AGF); assay type: functional, Stomach
# Rattus norvegicus [6] = assay: Anticholinergic activity against carbachol-induced gastric emptying (GE) in rat when administered perorally; details: Stomach, po
# Rattus norvegicus [7] = organism: Rattus norvegicus; assay: animal or person; details: Stomach, po
I50 [1] [nM],SMILES,ED50 (Rattus norvegicus [2]) [mg/kg],ED50 (Rattus norvegicus [3]) [mg/kg],Relative Potency (Rattus norvegicus [4]),Ratio [5],ED50 (Rattus norvegicus [6]) [mg/kg],ED50 (Rattus norvegicus [7]) [mg/kg]
1300,C#CC/N=C/N1CCC(C(c2ccccc2)c2ccccc2)CC1.Cl,5.4,8,0.19,1.48,–,–
3,Cl.N=CN1CCC(C(c2ccccc2)c2ccccc2)CC1,0.34,0.86,81.7,2.53,–,–
490,C=CC/N=C/N1CCC(C(c2ccccc2)c2ccccc2)CC1,10.4,13.2,0.51,1.27,–,–
70,CCC(=N)N1CCC(C(c2ccccc2)c2ccccc2)CC1,54.5,20,3.61,0.37,–,–
3800,CCCCCCCCCC/N=C/N1CCC(C(c2ccccc2)c2ccccc2)CC1,7.8,43.1,0.06,5.52,–,–
3300,CCCCCCC/N=C/N1CCC(C(c2ccccc2)c2ccccc2)CC1.O=C(O)/C=C/C(=O)O,11.5,33.4,0.08,2.9,–,–
1900,CCCCCC/N=C/N1CCC(C(c2ccccc2)c2ccccc2)CC1.O=C(O)/C=C/C(=O)O,8.34,15,0.13,1.8,–,–
1600,CC(C)/N=C/N1CCC(C(c2ccccc2)c2ccccc2)CC1.O=C(O)/C=C/C(=O)O,8.6,15.1,0.15,1.76,–,–
1600,CCCC/N=C/N1CCC(C(c2ccccc2)c2ccccc2)CC1.O=C(O)/C=C/C(=O)O,7.6,10.3,0.15,1.36,–,–
> 10000,CCCCCCCCC/N=C/N1CCC(C(c2ccccc2)c2ccccc2)CC1.O=C(O)/C=C/C(=O)O,10.8,40.4,–,3.74,–,–
8600,CCCCCCCC/N=C/N1CCC(C(c2ccccc2)c2ccccc2)CC1.O=C(O)/C=C/C(=O)O,10.9,176,0.04,16.15,–,–
–,CN1[C@@H]2CC[C@H]1C[C@@H](OC(=O)C(CO)c1ccccc1)C2 (stereo partly drawn) [ATROPINE],0.64,0.35,–,–,–,–
–,CN/C(=N\CCSCc1nc[nH]c1C)NC#N [CIMETIDINE],–,–,–,–,160,7.6

# Reference: ChEMBL document CHEMBL1122459, “4-(Diphenylmethyl)-1-[(imino)methyl]piperidines as gastric antisecretory agents” (J Med Chem, 1983)
